“Also recorded” adds a separate entry of the source.
Tests used:
U-937, lymphoma = experiment: IC50 determination for non-adherent cells using MTS, U-937; format: cell-based, human; settings: for IC50: read-out: IC50 U-937, MTS
HeLa, cervical carcinoma = experiment: IC50 determination for adherent cells using SRB, HeLa; format: cell-based, human; settings: read-out: IC50 HeLa, 48-hour exposure
[1] = system: A549, non-small cell lung carcinoma; experiment: IC50 determination for adherent cells using SRB, A549; format: cell-based, human; settings: read-out: IC50 A549, 48-hour exposure
BT549, breast carcinoma = experiment: IC50 determination for adherent cells using SRB, BT549; format: cell-based, human; settings: for IC50: read-out: IC50 BT549, SRB
[2] = system: IMR90, immortalized lung fibroblasts; experiment: IC50 determination for adherent cells using SRB, IMR90; format: cell-based, human; settings: read-out: IC50 IMR90, 48-hour exposure, immortalized normal cell line
[3] = system: human cell lines U-937, HeLa, A549, BT549, IMR90; experiment: 48-hour cell death panel; format: cell-based; settings: for activity against the cell lines of Table 3 (in words): 48-hour exposure, concentrations up to 10 μM
Procedure, shortened: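 Adherent lines seeded at 5,000 (HeLa) or 2,000 (A549, BT549, IMR90) cells/well and attached 2–3 h, in RPMI-1640 or, for IMR90, EMEM, each with 10% FBS. Test compound at 1 nM–10 μM on a half-log scale, in triplicate with 1% DMSO final, for 48 h continuous at 37 °C and 5% CO2. Cells fixed in cold 10% TCA and stained with SRB; dye read at 510 nm. IC50 from ≥3 independent experiments.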

[4] = system: CEM, acute lymphoblastic leukemia; experiment: IC50 determination using MTS, CEM; format: cell-based, human; settings: read-out: IC50 CEM, 48-hour
[5] = system: Jurkat, acute T-cell leukemia; experiment: IC50 determination using MTS, Jurkat; format: cell-based, human; settings: read-out: IC50 Jurkat, 48-hour
[6] = system: Daudi, Burkitt’s lymphoma; experiment: IC50 determination using MTS, Daudi; format: cell-based, human; settings: read-out: IC50 Daudi, 48-hour
[7] = system: HL-60, acute promyelocytic leukemia; experiment: IC50 determination using MTS, HL-60; format: cell-based, human; settings: read-out: IC50 HL-60, 48-hour
CA46, Burkitt’s lymphoma = experiment: IC50 determination using MTS, CA46; format: cell-based, human; settings: read-out: IC50 CA46, 48-hour
human erythrocytes = experiment: Hemolysis assay using human erythrocytes; format: cell-based
U-937 cells [8] = experiment: Western blot analysis of procaspase-3 and PARP-1 cleavage; format: cell-based, human; settings: 24 hours; 2×, 4×, 6× the 48-hour IC50
U-937 cells [9] = experiment: Apoptosis with Annexin V-FITC and propidium iodide; format: cell-based, human; settings: 21 hours; 4× and 6× the 48-hour IC50
U-937 cells [10] = experiment: Cell cycle arrest in thymidine-synchronized cells; format: cell-based, human; settings: synchronized U-937 cells, 16 hours
[11] = system: tubulin dynamics in HeLa cells; experiment: Tubulin confocal microscopy; format: cell-based, human; settings: 16 hours
[12] = system: glycogen synthase kinase-3β; settings: cited from earlier work
cells = settings: cited from earlier work
[13] = system: multiple tumor cell lines; settings: cited from earlier work
[14] = mice, in vivo; cited from earlier work
anthropods = settings: cited from earlier work

Molecule	IC50 (U-937, lymphoma; 48-hour exposure)	IC50 (HeLa, cervical carcinoma)	IC50 [1]	IC50 (BT549, breast carcinoma; 48-hour exposure)	IC50 [4]	IC50 [5]	IC50 [6]	IC50 [7]	IC50 (CA46, Burkitt’s lymphoma)	IC50 [2]	activity against the cell lines of Table 3 (in words) [3]	also measured
COC1NC(=O)c2ccc(Br)n2C1Cc1c[nH]c(=O)[nH]1 (single isomer, unassigned; (+)) [(+)-53, (+)-O-methyl-pre-agelastatin D]	> 10000 nM	> 10000 nM	> 10000 nM	> 10000 nM						> 10000 nM	none	
CN1C(=O)N[C@H]2[C@@H]3NC(=O)c4ccc(Br)n4[C@@H]3C[C@]21O [(−)-1, (−)-agelastatin A]	67 ± 3 nM	708 ± 90 nM	1050 ± 140 nM	278 ± 76 nM	20 ± 2 nM	74 ± 7 nM	20 ± 3 nM	138 ± 66 nM	187 ± 71 nM	1110 ± 350 nM	highest potency in all cell lines tested	enhanced activity in U-937 relative to the other cell lines (U-937, lymphoma; 48-hour IC50 comparison): 20 ×; enhanced activity in BT549 relative to the other cell lines (BT549, breast carcinoma; 48-hour IC50 comparison): 4 ×; concentration without effect on normal red blood cells (human erythrocytes; hemolysis after 2 h): > 333 µM; hemolytic activity (nonspecific hemolysis of red blood cells) (human erythrocytes; tested at 333 μM, 2 h): none; activation of procaspase-3 to caspase-3 and cleavage of PARP-1 (U-937 cells [8]): induced dose-dependent activation of procaspase-3 to active caspase-3, and cleavage of PARP-1; phosphatidylserine exposure / PI inclusion (apoptosis) (U-937 cells [9]): induced dose-dependent apoptosis; cell cycle arrest (U-937 cells [10]): dose-dependent G2/M cell cycle arrest; tubulin fluorescence (tubulin dynamics within cells) [11]: no change in tubulin fluorescence; inhibition of glycogen synthase kinase-3β [12]: moderately inhibits; cell cycle arrest (cells): arrest in the G2/M-phase of the cell cycle; anti-neoplastic activity against multiple tumor cell lines [13]: modest anti-neoplastic activity; penetration into CNS compartments [14]: able to penetrate into CNS compartments; toxicity towards anthropods (anthropods): exhibits toxicity
CO[C@@]12C[C@@H]3[C@@H](NC(=O)c4ccc(Br)n43)[C@@H]1NC(=O)N2C [(−)-5, (−)-agelastatin E]	2560 ± 130 nM	8600 ± 810 nM	> 10000 nM	6900 ± 2500 nM	830 ± 370 nM	1500 ± 330 nM	1410 ± 530 nM	4600 ± 3600 nM	2450 ± 950 nM	> 10000 nM	weak activity	reduction in anticancer potency relative to (−)-agelastatin A (1) ([3]; comparison of 48-hour IC50 values): > 10 fold
CC(=O)O[C@H]1C(=O)[C@@]2(C)[C@H]([C@H](OC(=O)c3ccccc3)[C@]3(O)C[C@H](OC(=O)[C@H](O)[C@@H](NC(=O)c4ccccc4)c4ccccc4)C(C)=C1C3(C)C)[C@]1(OC(C)=O)CO[C@@H]1C[C@@H]2O [Taxol, reference compound]												tubulin fluorescence (tubulin dynamics within cells) [11]: heightened
(−)-O-methyl-di-epi-agelastatin A [(−)-50]	> 10000 nM	> 10000 nM	> 10000 nM	> 10000 nM						> 10000 nM	none	
(−)-dehydroagelastatin A [(−)-51]	> 10000 nM	> 10000 nM	> 10000 nM	> 10000 nM						> 10000 nM	none	
(−)-di-epi-agelastatin C [(−)-52]	> 10000 nM	> 10000 nM	> 10000 nM	> 10000 nM						> 10000 nM	none	

Now from value to molecule, other results behind:

IC50 (U-937, lymphoma; 48-hour exposure)	IC50 (HeLa, cervical carcinoma)	IC50 [1]	IC50 (BT549, breast carcinoma; 48-hour exposure)	IC50 [4]	IC50 [5]	IC50 [6]	IC50 [7]	IC50 (CA46, Burkitt’s lymphoma)	Molecule	IC50 [2]	activity against the cell lines of Table 3 (in words) [3]	also measured
> 10000 nM	> 10000 nM	> 10000 nM	> 10000 nM						COC1NC(=O)c2ccc(Br)n2C1Cc1c[nH]c(=O)n1C (single isomer, unassigned; (+)) [(+)-39, (+)-O-methyl-pre-agelastatin A]	> 10000 nM	none	
> 10000 nM	> 10000 nM	> 10000 nM	> 10000 nM	2100 ± 1300 nM	5310 ± 350 nM	7200 ± 2900 nM	> 10000 nM	> 10000 nM	CN1C(=O)N[C@@]2(O)[C@@H]3NC(=O)c4ccc(Br)n4[C@@H]3C[C@@]12O [(−)-3, (−)-agelastatin C]	> 10000 nM	no activity; also recorded: completely abolishes activity	
240 ± 33 nM	1000 ± 200 nM	920 ± 160 nM	631 ± 82 nM	74 ± 25 nM	210 ± 63 nM	202 ± 15 nM	540 ± 120 nM	460 ± 240 nM	O=C1N[C@H]2[C@@H]3NC(=O)c4ccc(Br)n4[C@@H]3C[C@@]2(O)N1 [(−)-4, (−)-agelastatin D]	2750 ± 600 nM		activity against U-937 cells (in words) (U-937, lymphoma; 48-hour exposure): reasonable activity; activity against BT549 cells (in words) (BT549, breast carcinoma; 48-hour exposure): modest activity; activation of procaspase-3 to caspase-3 and cleavage of PARP-1 (U-937 cells [8]): induced dose-dependent activation of procaspase-3 to active caspase-3, and cleavage of PARP-1; phosphatidylserine exposure / PI inclusion (apoptosis) (U-937 cells [9]): induced dose-dependent apoptosis; cell cycle arrest (U-937 cells [10]): dose-dependent G2/M cell cycle arrest; tubulin fluorescence (tubulin dynamics within cells) [11]: no change in tubulin fluorescence
> 10000 nM	> 10000 nM	> 10000 nM	> 10000 nM	> 10000 nM	> 10000 nM	> 10000 nM	> 10000 nM	> 10000 nM	O=C1N[C@H]2[C@@H]3NC(=O)c4cc(Br)c(Br)n4[C@@H]3C[C@@]2(O)N1 [(−)-6, (−)-agelastatin F]	> 10000 nM	no activity	
1060 ± 160 nM	4800 ± 1200 nM	> 10000 nM	4800 ± 1100 nM	290 ± 200 nM	750 ± 440 nM	460 ± 280 nM	2400 ± 1000 nM	1070 ± 420 nM	(−)-agelastatin B [(−)-2]	> 10000 nM	weak activity	
